Screens (PubChem)
E coli WT exp: growth inhibitors of E. coli BW25113 wild type; OD600 absorbance; growth inhibition, % at 100 µM; hit rate 0.15% among 98,000;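 active = growth inhibition above about 50% at one test dose, limit read from the data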;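 also: growth measured after 20 h incubation at 37 °C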
HUVEC inhibit: blocks proliferation of human endothelial cells; HUVEC proliferation, CellTiter-Glo luminescence, 72 h; hits give low values; viability, % at 10 µM (by protocol); hit rate 1.1% among 86,000;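 active = viability at or below 30%; inactive = viability above 30%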;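 also: 100% = median luminescence of DMSO-only cell control wells on each plate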
H69AR inhibit: growth inhibitors of human H69AR lung tumor cells. viability, % at 10 µM. H69AR lung tumor viability, ATP luminescence, 72 h; hits give low values. hit rate 6% among 85,000. AID 598;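 active = viability at or below 40%; inactive = viability above 40%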;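 also: multidrug resistant small cell line overexpressing MRP-1 efflux transporter; 100% = mean luminescence of untreated control wells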
Jurkat viability: reduces viability or proliferation of Jurkat cells. inhibition, % at 4 µM. Jurkat E6.1 viability, ATP luminescence, 48 h. hit rate 1.2% among 56,000;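 active = inhibition above the mean inhibition of all tested compounds plus 3 SD, cut at about 28% in these data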
tolC growth inh: blocks growth of E. coli BW25113 tolC mutant. growth inhibition, % at 10 µM (by protocol). OD615. hit rate 2.2% among 65,000;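 active = growth inhibition at or above a cutoff equal to the mean over every tested compound plus 3 SD, cut at about 60% in these data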;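 also: growth measured after 20 h incubation at 37 °C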
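Doses: one dose of 10 µM final / Material: E. coli BW25113 ΔtolC::kan, tolC deletion mutant strain / Buffer or medium: LB with kanamycin 50 µg/mL / Evaluation: percent growth inhibition / Detection: optical density read at 615 nm / Incubation: 37 °C, 20 h exposure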
Lung fibro prol: blocks proliferation of human lung fibroblasts | hit rate 1.1% among 85,000 | LL 47 human lung fibroblast viability, ATP luminescence; hits give low values | viability, % at 10 µM;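 active = viability at or below 50% in the single dose screen; inactive = viability above 50%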;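 also: compound exposure lasted 72 h before the ATP readout; 100% = median luminescence of untreated cell-only wells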
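Test system: LL 47 human lung fibroblasts / Incubation: 72 h compound exposure at 37 °C after overnight plating / Technique: luminescent ATP detection, CellTiter-Glo / Compound dosing: 0.1% DMSO in all compound wells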
Active calls of the source: *. A selection: hits, their analogues and other compounds. The true share with any hit is near 6.4%.

Screening Cc1noc(C)c1C(=O)OCC(=O)NC1CC1 returned E coli WT exp -1.
For Cc1ccc(-c2nc3ncccc3o2)cc1NC(=O)COc1ccccc1 the results were E coli WT exp -5, HUVEC inhibit 89, H69AR inhibit 81 and Lung fibro prol 117.
Screening CCOC(=O)C(C)CC(C)C(=O)N1CCOCCOCCN(C(=O)C(C)CC(C)C(=O)OCC)CCOCC1 (stereo not drawn) returned E coli WT exp 9, HUVEC inhibit 95, H69AR inhibit 78 and Lung fibro prol 95.
`COc1cc(C2Nc3cccc4cccc(c34)N2)cc(OC)c1O` gave E coli WT exp 8, HUVEC inhibit 82, H69AR inhibit 19*, Jurkat viability -4, tolC growth inh 9 and Lung fibro prol 107.
For Cc1ccc(S(=O)(=O)Cc2ccc(C(=O)N3CCN(c4ccc(F)cc4)CC3)o2)cc1 the results were E coli WT exp 0, HUVEC inhibit 64, H69AR inhibit 20*, Jurkat viability 21, tolC growth inh 15 and Lung fibro prol 78.
`CCOC(=O)c1[nH]c2ccccc2c1NC(=O)c1ccc2c(c1)OCO2` gave E coli WT exp -15, HUVEC inhibit 81, H69AR inhibit 22*, Jurkat viability 2, tolC growth inh -15 and Lung fibro prol 78.
For C=CCNc1nc(N2CCCCC2)c(C#N)c2c1CN(Cc1ccccc1)CC2 the results were E coli WT exp -9, HUVEC inhibit 79, H69AR inhibit 78, tolC growth inh 10 and Lung fibro prol 80.
Cc1cc(SCC(=O)N/N=C/c2ccc(O)cc2O)c(C)cc1Br was read as E coli WT exp 13, HUVEC inhibit 35, H69AR inhibit 26* and Lung fibro prol 37*.
For CCCCCCn1c2c(c(=N)c3c1CCC3)CCC2 the results were E coli WT exp 24, HUVEC inhibit 92, H69AR inhibit 26*, Jurkat viability 91*, tolC growth inh 90* and Lung fibro prol 67.
`COc1cccc(C(=O)Nc2ccc(-c3nc4ccccc4o3)c(O)c2)c1` gave E coli WT exp -6, HUVEC inhibit 74, H69AR inhibit 9.5*, Jurkat viability 2, tolC growth inh 19 and Lung fibro prol 79.
For COc1ccc(CCNC(=O)c2cc3sc(Cl)cc3n2C)cc1OC the results were E coli WT exp 0, HUVEC inhibit 113, H69AR inhibit 109, Jurkat viability -1, tolC growth inh 63* and Lung fibro prol 113.
Cc1cc(C(=O)OCC(=O)NCCC(C)C)c2ccccc2n1 was read as E coli WT exp 11, HUVEC inhibit 100, H69AR inhibit 95 and Lung fibro prol 105.
CC(=O)Nc1ccc(S(=O)(=O)N2CCN(c3cccc(C)c3C)CC2)cc1 was read as E coli WT exp -1, HUVEC inhibit 59, H69AR inhibit 37*, Jurkat viability 18, tolC growth inh 22 and Lung fibro prol 93.
CC(C)(C)C(=O)Cn1c(=N)n(Cc2ccccc2)c2ccccc21 was read as E coli WT exp 1, HUVEC inhibit 113, H69AR inhibit 38*, Jurkat viability 2, tolC growth inh 100* and Lung fibro prol 91.
For COc1ccc(-c2nnn(CC(=O)N3CCN(c4ccccc4OC)CC3)n2)cc1 the results were HUVEC inhibit 98, H69AR inhibit 67 and Lung fibro prol 97.
For CCn1c(SCC(=O)Nc2ccc3c(c2)oc2ccccc23)nnc1-c1ccc(N)cc1 the results were E coli WT exp -5, HUVEC inhibit 31, H69AR inhibit 61 and Lung fibro prol 95.
For COc1ccccc1N1CCN(C(=O)c2ccc(Br)s2)CC1 the results were E coli WT exp 5, HUVEC inhibit 3.9*, H69AR inhibit 56, tolC growth inh 26 and Lung fibro prol 96.
O=C(NCc1ccc2c(c1)OCO2)c1ccc(CN2CCOCC2)cc1 was read as E coli WT exp 6, HUVEC inhibit 91, H69AR inhibit 80, Jurkat viability 4, tolC growth inh -12 and Lung fibro prol 107.
`COC(=O)c1c(N)n(CCCN2CCOCC2)c2nc3ccccc3nc12` gave E coli WT exp 11, HUVEC inhibit 89, H69AR inhibit 97 and Lung fibro prol 104.
CCOc1ccc2[nH]c(=O)c(CN(Cc3ccco3)C(CC)c3nnnn3Cc3ccccc3)cc2c1 (stereo not drawn) was read as E coli WT exp -13, HUVEC inhibit 74, H69AR inhibit 2.4*, Jurkat viability 4, tolC growth inh 4 and Lung fibro prol 88.
